Measured values from ChEMBL document CHEMBL5678799 (Biochem J, 2009).
Activity calls are given as the source filed them. No cut-off for these calls is given here.

How the values were obtained:
[1] = target: Serine/threonine-protein kinase pim-1 (Homo sapiens) (UniProt P11309); assay: Inhibition of recombinant human N-terminal His6-tagged PIM1 (2 to 313 residues) expressed in baculovirus infected Sf21 cells assessed as remaining activity at 1 uM using RSRHSSYPAGT as substrate incubated for 30 mins in presence of [gamma-33P]ATP by filter binding method relative to control
Method in brief: (§1)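 Incubations ran robotically for 30 min at room temperature (21 °C) under linear conditions. Results are percent activity remaining versus controls without compound, as the mean of triplicates ± S.D.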

mTORC1 (Homo sapiens) [2] = target: T1, mTORC1 (Homo sapiens) (UniProt P42345+Q8N122+Q9BVC4); details: HEK293, dose 30-1000 nM, time 30.0 min
mTORC2 (Homo sapiens) [3] = target: T2, mTORC2 (Homo sapiens) (UniProt P42345+Q6R327+Q9BVC4+Q9BPZ7); details: HEK293, dose 30-1000 nM, time 30.0 min
[4] = target: Myosin light chain kinase (Homo sapiens) (UniProt Q32MK0); assay: Inhibition of MLCK (unknown origin) assessed as remaining activity at 10 uM relative to control
Method in brief: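 Profiling-centre panel assay performed robotically at 21 °C for 30 min, linear with time and enzyme. […] Values are percent of compound-free control activity, the mean of triplicates ± S.D.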

[5] = target: Serine/threonine-protein kinase pim-3 (Homo sapiens) (UniProt Q86V86); assay: Inhibition of recombinant human N-terminal His6-tagged PIM3 (2 to 326 residues) expressed in baculovirus infected Sf21 cells assessed as remaining activity at 1 uM using RSRHSSYPAGT as substrate incubated for 30 mins in presence of [gamma-33P]ATP by filter binding method relative to control
[6] = target: Aurora kinase B (Homo sapiens) (UniProt Q96GD4); assay: Inhibition of recombinant human N-terminal His6-tagged Aurora B (1 to 344 residues) expressed in Escherichia coli assessed as remaining activity at 10 uM using LRRLSLGLRRLSLGLRRLSLGLRRLSLG as substrate incubated for 30 mins in presence of [gamma-33P]ATP by filter binding method relative to control
[7] = target: Eukaryotic elongation factor 2 kinase (Homo sapiens) (UniProt O00418); assay: Inhibition of recombinant human N-terminal GST-tagged EF2K (2 to 725 residues) expressed in Escherichia coli assessed as remaining activity at 1 uM using RKKFGESKTKTKEFL as substrate incubated for 30 mins in presence of [gamma-33P]ATP by filter binding method relative to control
Method in brief: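 Kinase panel run robotically at 21 °C for 30 min, linear in time and enzyme. […] Compound tested at 1 or 10 µM. Activity given as percentage of incubations without compound, mean of triplicates ± S.D.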

[8] = target: MAP kinase-interacting serine/threonine-protein kinase 1 (Homo sapiens) (UniProt Q9BUB5); assay: Inhibition of recombinant human N-terminal GST-tagged C-terminal His6-tagged MNK1 (2 to 424 residues) expressed in Escherichia coli assessed as remaining activity at 1 uM using eIF4E as substrate incubated for 30 mins in presence of [gamma-33P]ATP by filter binding method relative to control
mTORC1 (Homo sapiens) [9] = target: T1, mTORC1 (Homo sapiens); details: HEK293, dose 30.0 nM, time 30.0 min
[10] = target: Phosphorylase b kinase gamma catalytic chain, skeletal muscle/heart isoform (Homo sapiens) (UniProt Q16816); assay: Inhibition of recombinant human N-terminal GST-tagged PHKgamma1 (2 to 297 residues) expressed in Escherichia coli assessed as remaining activity at 10 uM using phosphorylase b peptide as substrate incubated for 30 mins in presence of [gamma-33P]ATP by filter binding method relative to control
Method in brief: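 Incubation was 30 min at room temperature (21 °C) under conditions linear with time and enzyme amount. Activity is reported as percent of control lacking compound, triplicate mean ± S.D.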

mTORC2 (Homo sapiens) [11] = target: T2, mTORC2 (Homo sapiens); details: HEK293, dose 100-1000 nM, time 12-48 hrs
mTORC2 (Homo sapiens) [12] = target: T2, mTORC2 (Homo sapiens); details: HEK293, dose 30-100 nM, time 30.0 min
[13] = target: Tyrosine-protein kinase CSK (Homo sapiens) (UniProt P41240); assay: Inhibition of recombinant human N-terminal GST-tagged CSK (1 to 450 residues) expressed in Escherichia coli assessed as remaining activity at 10 uM Cdc2 peptide as substrate incubated for 30 mins in presence of [gamma-33P]ATP by filter binding method relative to control; method in brief: as §1
[14] = target: Insulin receptor (Homo sapiens) (UniProt P06213); assay: (§2) Inhibition of recombinant human N-terminal His6-tagged IR (1001 to 1382 residues) expressed in baculovirus infected Sf21 cells assessed as remaining activity at 10 uM using KKSRGDYMTMQIG as substrate incubated for 30 mins in presence of [gamma-33P]ATP by filter binding method relative to control
[15] = target: AMPK alpha1/beta2/gamma1 (Homo sapiens) (UniProt O43741+P54619+Q13131); assay: as §2, with “recombinant” for “recombinant human”, “human AMPKalpha1 (11” for “IR (1001”, “559 residues)/AMPKbeta2 (1 to 272 residues)/AMPKgamma1 (1 to 331” for “1382”, “SAMS” for “KKSRGDYMTMQIG”
Method in brief: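 Run robotically for 30 min at 21 °C under linear conditions. Compound at 1 or 10 µM. Percentage activity remaining versus control without compound, triplicate mean ± S.D.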

mTORC1 (Homo sapiens) [16] = target: T1, mTORC1 (Homo sapiens); details: HEK293, dose 30-1000 nM, time 30.0 min; remark: listed apart in the source
[17] = target: Serine/threonine-protein kinase 26 (Homo sapiens) (UniProt Q9P289); assay: Inhibition of recombinant human N-terminal His6-tagged MST4 (1 to 416 residues) expressed in baculovirus infected Sf21 cells assessed as remaining activity at 1 uM using MBP as substrate incubated for 30 mins in presence of [gamma-33P]ATP by filter binding method relative to control
[18] = target: Insulin receptor-related protein (Homo sapiens) (UniProt P14616); assay: Inhibition of recombinant human N-terminal His6-tagged IRR (944 to 1236 residues) expressed in baculovirus infected Sf21 cells assessed as remaining activity at 1 uM using MBP as substrate incubated for 30 mins in presence of [gamma-33P]ATP by filter binding method relative to control
MEF = assay: Induction of cell cycle arrest in MEF cells assessed as accumulation at S phase at 3 uM incubated for 1 to 3 days by propidium iodide staining based flow cytometric analysis (reference value: 61.5 +/- 0.78%); format: toxicity; details: mouse, time 1-3 day
[19] = target: Tyrosine-protein kinase SYK (Homo sapiens) (UniProt P43405); assay: Inhibition of recombinant human N-terminal His6-tagged SYK (1 to 635 residues) expressed in baculovirus infected Sf21 cells assessed as remaining activity at 1 uM using Poly (Glu,Tyr) as substrate incubated for 30 mins in presence of [gamma-33P]ATP by filter binding assay relative to control

SMILES: COc1ccc(-c2ccc3c(N4CCOCC4)nc(N4C[C@@H](C)O[C@@H](C)C4)nc3n2)cc1CO [Ku-0063794]
- Activity [1]: 89%
- inhibition (mTORC1 (Homo sapiens) [2]): Active
- inhibition (mTORC2 (Homo sapiens) [3]): Active
- Activity [4]: 104%
- Activity [5]: 114%
- Activity [6]: 86%
- Activity [7]: 88%
- Activity [8]: 111%
- inhibition (mTORC1 (Homo sapiens) [9]): Active
- Activity [10]: 116%
- inhibition (mTORC2 (Homo sapiens) [11]): Active
- inhibition (mTORC2 (Homo sapiens) [12]): Active
- Activity [13]: 99%
- Activity [14]: 67%
- Activity [15]: 106%
- inhibition (mTORC1 (Homo sapiens) [16]): Dose-Dependent Effect
- Activity [17]: 87%
- Activity [18]: 105%
- Activity (MEF): 46.9%
- Activity [19]: 88%
